Measured values reported in the RNAGym collection of RNA variant scans (doi:10.1126/science.aae0568).
Fewer inactive variants are shown than the library holds.

B1: tRNA (parent)
chain: GUUCCGUUGGCGUAAUGGUAACGCGUCUCCCUCCUAAGGAGAAGACUGCGGGUUCGAGUCCCGUACGGAACG

Variants of: B1
Assay: yeast fitness relative to wild type (ratio to wild type); higher = fitter; tRNA-Arg(CCU), competitive growth, 37 C, YPD
How it was run: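 The tRNA-Arg(CCU) gene variants were made by chemical synthesis with a 3% per-site mutation rate at 69 sites and inserted at the native genomic locus of Saccharomyces cerevisiae. After pooling, the strains were competed in YPD at 37°C for 24 hours in six parallel replicates. Gene amplicons from the start population and each end population were read by 100-nucleotide paired-end sequencing, and Darwinian fitness relative to wild type was taken from genotype frequency changes. Genotypes needed ≥ 100 starting reads, and estimates < 0.5 were set to 0.5.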

Row | Variant | yeast fitness
1 | GUUCCGUUGGCGUAAUGGUACCGCGUCUCCGUCCUAAGGAGAAGACUGCGGGUUCGAGUCCCGUAUGGAACG | ≤ 0.5
2 | GUUCCGUUGGCGUAAUGGUACCGCGUCUCUCUCCUAAAGAGAAGACUGCGGGUUCGAGUCCCGUACGGAACG | ≤ 0.5
3 | GUUCCGUUGGCGUAAUGGUACCGAGUCUCCCUCCUAAGGAGAAGACUGCGGGUACGAGUCCCGUACGGACCG | ≤ 0.5
4 | GUUCCGUUGGCGUAAUGGUACCGCGUCUCACUCCUAAGGAGAGGACUGCGGGUUCGAGUCUCGUACGGAACG | ≤ 0.5
5 | GUUCCGUUGGCGUAAUGGUACCGUGUCUCCCUCCUCAGGAGAAGACUGCGGGUUCGUGUCCCGUACGGAACG | ≤ 0.5
6 | GUUCCGUUGGCGUAAUGGUACCGCGUCUGCCUCCUGAGGAGAAGAUUGCGGGUUCGAAUCCCGUACGGAACG | 0.535
7 | GUUCCGUUGGCGUAAUGGUACCGAGUCUCCAUCCUAAGGAGAAGACAGCGGGUUCGAGUCCCGUACGGAACG | ≤ 0.5
8 | GUUCCGUUGGCGUAAUGGUACCGCGUGAUCCUCUUAAGGAGAAGACUGCGGGUUCGGCUCCCGUACGGAACG | ≤ 0.5
9 | GUUCCGUUGGCGUAAUGGUACCGCGUCUCCAUCCUAAGGAGAAGACUGCGGGUUCGAGUCCCGUCCGGAACG | ≤ 0.5
10 | GUUCCGUUGGCGUAAUGGUACCGCGUAUCCCUCCUAAGGAGAAGACUGGGGGUUCGAGUCCCGUACGGCACG | ≤ 0.5
11 | GUUCCGUUGGCGUAAUGGUACCGCGUUUCCCUCCUAAGGAGAAGACUGCAGGUUCGAGUCCCGUACGGAACG | 0.571
12 | GUUCCGUUGGCGUAAUGGUACCGUCGCUCCCUCCUAAGGAGAAGACUGCGGGUUCGAGACCCGUACGGACCG | ≤ 0.5
13 | GUUCCGUUGGCGUAAUGGUACCGCGUCUUCGUCCUAAGGAGAAGACUGCGGGUUCGAGUCCCGUACGGAACG | ≤ 0.5
14 | GUUCCGUUGGCGUAAUGGUACCGCGUUUCCCUCUUAAGGAGAAGACUGCCGCUUCGAGUCUCGUACGGAACG | ≤ 0.5
15 | GUUCCGUUGGCGUAAUGGUACAGCGUCUCCCUCGUAAGGAGAACACUGCGGGUUCGAGUCCAGUACGGAACG | 0.606
16 | GUUCCGUUGGCGUAAUGGUACCGCGUGUCCCUCCUAAGGAGAAGAAUGCGGGUUGGAGUCCCGUACGGAACG | ≤ 0.5
17 | GUUCCGUUGGCGUAAUGGUACCGCGUCUACCUCCUAAGGAGAAGACUGCGGAUUCGAGUCUCGUACGGAACG | ≤ 0.5
18 | GUUCCGUUGGCGUAAUGGUACCGCGUCUUCCUCCAAAGGAGAAGACUGCGGGUUCGAGUCGCGUACGGAACG | 0.707
19 | GUUCCGUUGGCGUAAUGGUACCGCGUCUUCGUCCUAAGGAGAUGACUGCGGGUUCGAGUCCCGUCCGGAACG | ≤ 0.5

Row | Variant | yeast fitness
20 | GUUCCGUUGGCGUAAUGGUACCGCGUCUCCCUCCUAAGGAGAAGACUGCGGGUUCGAGUCCCGUACGGAUCG | 0.894
21 | GUUCCGUUGGCGUAAUGGUACCGCGUCUCCCUCCUAAGGAGAAGACUGCGGGUUCGAGUCCCGUACGGAGCG | 0.861
22 | GUUCCGUUGGCGUAAUGGUACAGUGUCUCCCUCCUCAGGAGAAGACUGCGGGUUCGAGUCCCGUACGGAACG | ≤ 0.5
23 | GUUCCGUUGGCGUAAUGGUACCGCGUCUCCAUGCUAAGGAGAAGAAUGCGGGUUCGAGUCCCGUACGGAACG | ≤ 0.5
24 | GUUCCGUUGGCGUAAUGGUACCGUGUCUCCCUCCUACGAAGAAGACUGGGGGUUCGAGUCCCGUACGGAACG | ≤ 0.5
25 | GUUCCGUUGGCGUAAUGGUACCGCGUCUGCCUCCUAAGGAGAAGACUGCGGGUUCGAGCCCCGUACGGAACG | ≤ 0.5
26 | GUUCCGUUGGCGUAAUGGUACCGUGUCUCCCACCUAAGGAGAAGACUGCGGGUUCGAGUCUCGUACGGAACG | ≤ 0.5
27 | GUUCCGUUGGCGUAAUGGUACCGCGUUUCCCUCCUAAGGAGAAGACUCCGGGUUCGAGUCCCGUACGGAACG | 0.547
28 | GUUCCGUUGGCGUAAUGGUACCGGCUCUCCCUCCUAAGGAGAAAACUGCGGGUUGAAGUCCCGUACGGAACG | ≤ 0.5
29 | GUUCCGUUGGCGUAAUGGUACCGCGUUUCCCUCCUAAGGAGAAGACUGCGGGUUGGAGUCCCGUACGGAACG | 0.617
30 | GUUCCGUUGGCGUAAUGGUACCGUGUCUCCCUCCUCAGGAGAAGACUGCGGGUUCGAGUCCCGUACGGAACG | 0.592
31 | GUUCCGUUGGCGUAAUGGUACCGCGUUUCCCUCCUAAGGAGAAGACUGCGGGUUCGAGUCUCGUACGAAACG | ≤ 0.5
32 | GUUCCGUUGGCGUAAUGGUACCGCGUUUCCCUCCUAAGGAGAAGACUGCGGGUUCGAGUCCCAUGCGGAACG | 0.505
33 | GUUCCGUUGGCGUAAUGGUACCGCGUCUCGCUCGUAAGGAGAAGACUGCGGGUUCGAGUCCCGUACGGAACG | 0.627
34 | GUUCCGUUGGCGUAAUGGUACGGCGUCUCCCUCCUAACGAGAAGACUGCGGGUUCGCGUCCCGUUCGGAACG | ≤ 0.5
35 | GUUCCGUUGGCGUAAUGGUACCGCGUCUCUCUCCUAAGGAGAAGACUGCGGGUUCGAGUCCAGUACGGAACG | 0.644
36 | GUUCCGUUGGCGUAAUGGUACCGCGUUUCCCUCCUAAGGAAAAGACUGCGGGUUCGAGUCCCGUACGGAACG | 0.966
37 | GUUCCGUUGGCGUAAUGGUACAGUGUCUCCCACCUAAGGAGAAGACUGCGGGUUCGAGUCCGGUACGGAACG | ≤ 0.5
